Here are results for 25 compounds from ChEMBL document CHEMBL4400556, “β-Lactones: A Novel Class of Ca2+-Independent Phospholipase A2 (Group VIA iPLA2) Inhibitors with the Ability To Inhibit β-Cell Apoptosis” (J Med Chem, 2019).

Calls of active or inactive are those of the source. No cut-off for these calls is given here.

Series [1] concerns the target T1, Cytosolic phospholipase A2 (Homo sapiens) (UniProt P47712).
T1 sequence (whole entry): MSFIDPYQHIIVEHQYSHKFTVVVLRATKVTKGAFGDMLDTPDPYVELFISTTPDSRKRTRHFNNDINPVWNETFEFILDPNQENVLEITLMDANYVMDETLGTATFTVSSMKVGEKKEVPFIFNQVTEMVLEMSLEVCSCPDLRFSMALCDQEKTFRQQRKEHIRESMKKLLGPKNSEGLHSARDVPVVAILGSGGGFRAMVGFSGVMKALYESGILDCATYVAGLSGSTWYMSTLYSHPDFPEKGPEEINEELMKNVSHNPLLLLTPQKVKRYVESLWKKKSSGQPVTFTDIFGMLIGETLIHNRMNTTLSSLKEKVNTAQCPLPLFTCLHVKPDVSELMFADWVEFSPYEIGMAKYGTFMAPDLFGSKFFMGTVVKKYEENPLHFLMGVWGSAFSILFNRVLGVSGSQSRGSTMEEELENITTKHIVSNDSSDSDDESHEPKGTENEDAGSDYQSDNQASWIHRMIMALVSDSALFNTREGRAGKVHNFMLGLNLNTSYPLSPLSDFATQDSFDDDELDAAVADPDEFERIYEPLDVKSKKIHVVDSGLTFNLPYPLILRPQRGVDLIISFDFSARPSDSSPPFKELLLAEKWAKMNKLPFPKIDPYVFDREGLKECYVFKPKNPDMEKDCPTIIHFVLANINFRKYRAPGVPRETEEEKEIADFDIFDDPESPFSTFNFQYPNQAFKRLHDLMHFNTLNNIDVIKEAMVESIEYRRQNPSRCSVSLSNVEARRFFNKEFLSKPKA
Nature of the series: Inhibition of human recombinant G4A cPLA2 at 0.091 mole fraction using arachidonyl-1-14C PAPC , PAPC and PIP2 incubated for 30 mins by HPLC-MS analysis based radioactivity-based group specific mixed micelle assay. An outline of the steps: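 Human recombinant GIVA cPLA2, radioactivity mixed-micelle assay. Substrate: 400 μM Triton X-100, 95.3 μM PAPC, 1.7 μM arachidonyl-1-14C PAPC, 3 μM PIP2. Buffer: 100 mM HEPES pH 7.5, 90 μM CaCl2, 2 mM DTT, 0.1 mg/ml BSA. Screened at 0.091 mole fraction from DMSO stock. XI(50) fitted from % inhibition vs log mole fraction.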

The species named for series [2] is Homo sapiens. In words: Inhibition of human recombinant G5 sPLA2 at 0.091 mole fraction using arachidonyl-1-14C PAPC and PAPC by HPLC-MS analysis based radioactivity-based group specific mixed micelle assay relative to control. The method in brief:
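Human recombinant GV sPLA2, radioactivity mixed-micelle assay. Substrate: 400 μM Triton X-100, 98.3 μM PAPC, 1.7 μM arachidonyl-1-14C PAPC. Buffer: 50 mM Tris-HCl pH 8.0, 5 mM CaCl2. Compound added from DMSO at 0.091 mole fraction; percent inhibition measured.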

Series [3] deals with T2, 85/88 kDa calcium-independent phospholipase A2 (Homo sapiens) (UniProt O60733).
T2 sequence (whole entry): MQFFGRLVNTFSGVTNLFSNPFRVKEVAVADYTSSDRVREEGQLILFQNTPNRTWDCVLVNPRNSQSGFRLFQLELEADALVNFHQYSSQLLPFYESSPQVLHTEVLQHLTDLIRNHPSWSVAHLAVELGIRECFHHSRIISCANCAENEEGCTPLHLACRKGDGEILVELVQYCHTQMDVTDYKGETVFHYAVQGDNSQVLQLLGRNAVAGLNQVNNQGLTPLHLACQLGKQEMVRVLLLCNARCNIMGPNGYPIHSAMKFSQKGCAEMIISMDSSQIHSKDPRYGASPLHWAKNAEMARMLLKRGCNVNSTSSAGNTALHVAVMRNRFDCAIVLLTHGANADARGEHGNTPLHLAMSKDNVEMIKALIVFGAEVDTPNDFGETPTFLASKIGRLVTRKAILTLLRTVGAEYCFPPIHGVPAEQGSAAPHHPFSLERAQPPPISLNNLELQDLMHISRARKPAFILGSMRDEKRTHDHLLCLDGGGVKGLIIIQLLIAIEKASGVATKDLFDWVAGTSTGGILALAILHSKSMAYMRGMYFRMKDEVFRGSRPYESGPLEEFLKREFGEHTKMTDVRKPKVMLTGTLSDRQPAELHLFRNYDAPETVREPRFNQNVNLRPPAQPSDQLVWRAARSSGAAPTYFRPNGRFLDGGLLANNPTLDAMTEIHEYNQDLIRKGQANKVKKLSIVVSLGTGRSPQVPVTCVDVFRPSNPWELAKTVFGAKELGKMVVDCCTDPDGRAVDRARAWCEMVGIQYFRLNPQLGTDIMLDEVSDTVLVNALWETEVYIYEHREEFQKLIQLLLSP
In words: Inhibition of human recombinant G6A iPLA2 at 0.091 mole fraction using arachidonyl-1-14C PAPC and PAPC incubated for 30 mins by HPLC-MS analysis based radioactivity-based group specific mixed micelle assay relative to control. An outline of the steps:
(§1)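 Human recombinant GVIA iPLA2, radioactivity mixed-micelle assay. Substrate: 400 μM Triton X-100, 98.3 μM PAPC, 1.7 μM arachidonyl-1-14C PAPC. Buffer: 100 mM HEPES pH 7.5, 2 mM ATP, 4 mM DTT. Screened at 0.091 mole fraction from DMSO.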

Series [4] deals with T2, 85/88 kDa calcium-independent phospholipase A2 (Homo sapiens). Nature of the series: (§2) Inhibition of human recombinant G6A iPLA2 using arachidonyl-1-14C PAPC and PAPC incubated for 30 mins by HPLC-MS analysis based radioactivity-based group specific mixed micelle assay. An outline of the steps:
as §1

Series [5] is filed under the species Homo sapiens. In words: Selectivity index, ratio of IC50 for inhibition of human recombinant G4A cPLA2 to IC50 for inhibition of human recombinant G6A iPLA2.
For series [6], the system named is INS1. In words: Cytotoxicity against rat INS-1 cells assessed as cell death at 10 uM after 16 hrs by TUNNEL assay (reference value: 7.06 +/- 0.36%). It is filed as cell-based. The settings on record: ins1, 16 h.
For series [7], the target named is T3, 85/88 kDa calcium-independent phospholipase A2 (Homo sapiens, UniProt O60733).
T3 sequence (O60733 whole entry): T2 sequence (whole entry)
Described as §2. The method in brief:
as §1

Series [8] has as its system INS1. Nature of the series: Inhibition of IL-1beta/IFNgamma-induced apoptosis in rat INS-1 cells at 1 uM after 16 hrs by DAPI-based TUNEL assay. It is filed as functional. The settings on record: INS1, 16 h. The method in brief: (§3)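 INS-1 cells exposed 16 h to IL-1β (100 U/mL) plus IFNγ (300 U/mL), with or without compound (0.10–10 μM) or DMSO vehicle (1 μL/mL). Apoptosis read by TUNEL (green) over total DAPI-stained nuclei, 6 fields per slide. The 6-field mean per slide is one replicate (n=3–12). Results given as mean ± SEM percent apoptotic cells.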

The subject of series [9] is INS1. Nature of the series: Inhibition of IL-1beta/IFNgamma-induced apoptosis in rat INS-1 cells at 0.1 uM after 16 hrs by DAPI-based TUNEL assay. It is filed as functional, cell-based. The method in brief:
as §3

Series [10] has as its system INS1. Nature of the series: Inhibition of IL-1beta/IFNgamma-induced apoptosis in rat INS-1 cells at 0.1 to 10 uM after 16 hrs by DAPI-based TUNEL assay.
In series [11] the test system is INS1. Nature of the series: Inhibition of IL-1beta/IFNgamma-induced apoptosis in rat INS-1 cells at 10 uM after 16 hrs by DAPI-based TUNEL assay. It is filed as functional. The settings on record: INS1, 16 h. The method in brief:
as §3

Usually inhibition stands for the share of the control response that was lost under treatment. In general, IC50 refers to the concentration that inhibits the measured activity by half.

Regarding `CCCCCCC1OC(=O)C1CCCc1ccc2ccccc2c1` (centres undefined), the inhibition in series [1] turned out to be 54%; in [2] it was 40%; in series [3] it was 59%.
As to `CCC[C@H]1OC(=O)[C@@H]1CCCc1ccc(OC)cc1` (racemic), the XI50 (mole fraction) in [4] is 0.00019. Besides, the inhibition in series [1] was 85%; in [2], 26%; in series [3], 99%.
Turning to `CCC[C@H]1OC(=O)[C@@H]1CCCCc1ccccc1` (racemic), in series [5], the Ratio IC50 worked out at 22000. Further, the Activity in [6] worked out at 9.51%. Further, the XI50 (mole fraction) in [4] is 2.1e-06. The IC50 in series [7] turned out to be 1 nM. In series [8], this compound showed an inhibition at 1 µM of 28%. The inhibition result in [9] was “inactive”. Moreover, the inhibition result in series [10] was “Dose-dependent effect”; in series [1], 88%; in series [2], 25%; in series [3] it was 100%. This compound gave an inhibition at 10 µM in series [11] of 41%.
With `CCC[C@@H]1OC(=O)[C@@H]1CCCc1ccccc1` (racemic), the inhibition in series [1] was 97%; in series [2] it was less than 25%; in series [3], 92%.
Regarding `COc1ccc(CCSCC(=O)c2noc(C(C)(C)C)n2)cc1`, the XI50 (mole fraction) in [4] turned out to be 0.0057. In [2], the inhibition is 38%.
Turning to `CC(C)C1OC(=O)C1CCCc1ccccc1` (centres undefined), the inhibition in [1] is 85%; in series [2], 29%; in series [3], 93%.
Turning to `CCC[C@@H]1OC(=O)[C@@H]1CCCc1ccc(OC)cc1` (racemic), the XI50 (mole fraction) in [4] is 0.038. The inhibition is 95% in [1], 29% in series [2] and 85% in [3].
As for `CCCC1OC(=O)C1CCCc1ccc(OC)cc1` (centres undefined), the inhibition in series [1] turned out to be 76%; in [3], 96%.
For the compound `CCCCCCC1OC(=O)C1CCCc1ccccc1` (centres undefined), the inhibition was determined as 91% in series [1], 47% in series [2] and 89% in series [3].
Turning to `O=C(CCCCc1ccccc1)C(F)(F)C(F)(F)F`, the inhibition in series [2] was 28%.
As to `CC1OC(=O)C1CCCc1ccc2ccccc2c1` (centres undefined), the values for the inhibition in series [1], in series [2] and in [3] were 85%, 26% and 89%, respectively.
The corresponding values for `CCCCCCC1OC(=O)C1CCCc1ccc(-c2ccccc2)cc1` (centres undefined) are 58%, 40% and 78%.
Take `O=C(CCCCc1ccc2ccccc2c1)C(F)(F)F`: the inhibition in series [2] turned out to be 37%.
Turning to `CCC[C@H]1OC(=O)[C@@H]1CCCc1ccc2ccccc2c1` (racemic), the XI50 (mole fraction) in series [4] came to 0.0003. Also, the inhibition in [1] came to 73%; in series [2], 30%; in series [3], 98%.
For `CCCC1OC(=O)C1CCCCc1ccc2ccccc2c1` (centres undefined), the inhibition in [1] was 71%; in series [3], 97%.
With `CCCC1OC(=O)C1CCCCc1ccccc1` (centres undefined), the inhibition came out at 84% in series [1] and 100% in series [3].
In the case of `CCC[C@@H]1OC(=O)[C@@H]1CCCCc1ccccc1` (racemic), the XI50 (mole fraction) in series [4] stood at 0.007. Also, the IC50 in series [7] is 3500 nM. The results for the inhibition in [1], in series [2] and in [3] were 94%, 34% and 99%, respectively.
For the compound `CCCC1OC(=O)C1CCCc1ccccc1` (centres undefined), the inhibition in series [1] was found to be 81%; in series [3], 96%.
As to `CCCC1OC(=O)C1CCCc1ccc2ccccc2c1` (centres undefined), the figures for the inhibition in series [1] and in [3] were 77% and 98%, respectively.
`CCC[C@@H]1OC(=O)[C@@H]1CCCc1ccc2ccccc2c1` (racemic): the values for the inhibition in series [1], in series [2] and in series [3] were 89%, 27% and 81%, respectively.
In the case of `CCC[C@H]1OC(=O)[C@@H]1CCCCc1ccc2ccccc2c1` (racemic), the XI50 (mole fraction) in series [4] amounted to 9e-05. For the same compound, the inhibition in series [1] is 59%; in series [2] it was 29%; in [3] it was 99%.
As for `CCC1OC(=O)C1CCCc1ccc2ccccc2c1` (centres undefined), the inhibition was found to be 85% in [1], 29% in [2] and 93% in series [3].
Consider `CCC[C@H]1OC(=O)[C@@H]1CCCc1ccccc1` (racemic), for which, in series [4], the XI50 (mole fraction) was found to be 0.00019. Besides, the inhibition in series [1] turned out to be 90%; in series [2] it was 25%; in series [3] it was 99%.
As for `COc1ccc(CCCCC(=O)C(F)(F)C(F)(F)F)cc1`, the inhibition in series [2] is 33%.
As to `CCC[C@@H]1OC(=O)[C@@H]1CCCCc1ccc2ccccc2c1` (racemic), in series [4], the XI50 (mole fraction) amounted to 0.0021. For the same compound, the inhibition in [1] is 72%; in [2], less than 25%; in series [3], 95%.
